The values below come from ChEMBL document CHEMBL3272107, “Design of potent antagonists of the vasopressor response to arginine-vasopressin” (J Med Chem, 1978).

SMILES strings stand for the structures. *1 amine or outer side, *2 acyl side, *3 side chain or, on linkers, in order; H or OH if unused. Where a SMILES comes first, the peptide text is derived from it. Bridges are numbered along the chain shown (N, C = ends). X1 = CC(C)(CC(=O)[*:1])S[*:2]

Assay [1] has as its system Rattus norvegicus. Put plainly: Antidiuretic activity in iv dosed rat. The format is functional, Urine. The gist of the method:
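Rats under ethanol anesthesia, analogue given intravenously; antidiuretic response measured by previously described method.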

Assay [2] relates to Rattus norvegicus. Put plainly: Vasopressor activity in iv dosed phenoxybenzamine treated rat. In kind it is functional. The method in brief:
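Rats pretreated with phenoxybenzamine, under urethane anesthesia, analogue given intravenously; vasopressor (blood pressure) response measured, antagonism expressed as pA2 by Schild method, pA2 calculated per assay group and reported as mean ± SE with number of assays.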

Assay [3] relates to Rattus norvegicus. Briefly: Antivasopressor activity in iv dosed phenoxybenzamine treated rat assessed as inhibition of arginine-vasopressin-induced effect. The following applies: read-out: pA2 (converted). The format is functional, organism-based. The method in brief:
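Rats pretreated with phenoxybenzamine and anaesthetised with urethane; pressor response to arginine-vasopressin recorded with and without intravenous analogue. pA2 derived by the Schild method, one pA2 calculated per assay group, reported as mean ± SE across groups, number of assays stated.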

Regarding `COc1ccc(C[C@@H]2NC(=O)[C@@H](N)CSSC[C@@H](C(=O)N3CCC[C@H]3C(=O)N[C@@H](CCCNC(=N)N)C(=O)NCC(N)=O)NC(=O)[C@H](CC(N)=O)NC(=O)[C@H](CCC(N)=O)NC(=O)[C@H](Cc3ccccc3)NC2=O)cc1`, the Activity with Rattus norvegicus [1] is 386 U/mg; in the assay on Rattus norvegicus [2] it was 9.7 U/mg.

Consider `COc1ccc(C[C@@H]2NC(=O)[C@@H](N)CSSC[C@@H](C(=O)N3CCC[C@H]3C(=O)N[C@@H](CCCCN)C(=O)NCC(N)=O)NC(=O)[C@H](CC(N)=O)NC(=O)[C@H](CCC(N)=O)NC(=O)[C@H](Cc3ccccc3)NC2=O)cc1`, for which the Activity in the assay with Rattus norvegicus [1] is on record as 79 U/mg; in the assay on Rattus norvegicus [2], 2.4 U/mg.

In the assay on Rattus norvegicus [1], `CC[C@H](C)[C@@H]1NC(=O)[C@H](Cc2ccc(OC)cc2)NC(=O)[C@@H](N)CSSC[C@@H](C(=O)N2CCC[C@H]2C(=O)N[C@@H](CC(C)C)C(=O)NCC(N)=O)NC(=O)[C@H](CC(N)=O)NC(=O)[C@H](CCC(N)=O)NC1=O` had an Activity of 0.01 U/mg. In the assay on Rattus norvegicus [1], `COc1ccc(C[C@@H]2NC(=O)CC(C)(C)SSC[C@@H](C(=O)N3CCC[C@H]3C(=O)N[C@@H](CCCN=C(N)N)C(=O)NCC(N)=O)NC(=O)[C@H](CC(N)=O)NC(=O)[C@H](CCC(N)=O)NC(=O)[C@H](Cc3ccccc3)NC2=O)cc1` (Y(Me)FQNCPRG-NH2; linker N-5 via X1) had an Activity of 3.5 U/mg. Further, the Kb in the assay with Rattus norvegicus [3] is 11 nM. With `CC1(C)CC(=O)N[C@@H](Cc2ccc(O)cc2)C(=O)N[C@@H](Cc2ccccc2)C(=O)N[C@@H](CCC(N)=O)C(=O)N[C@@H](CC(N)=O)C(=O)N[C@H](C(=O)N2CCC[C@H]2C(=O)N[C@@H](CCCNC(=N)N)C(=O)NCC(N)=O)CSS1` (YFQNCPRG-NH2; linker N-5 via X1), the Activity in the assay with Rattus norvegicus [1] amounted to 42 U/mg. Turning to `CC[C@H](C)[C@@H]1NC(=O)[C@H](Cc2ccc(O)cc2)NC(=O)CCSSC[C@@H](C(=O)N2CCC[C@H]2C(=O)N[C@@H](CC(C)C)C(=O)NCC(N)=O)NC(=O)[C@H](CC(N)=O)NC(=O)[C@H](CCC(N)=O)NC1=O` [DEMOXYTOCIN], the Activity in the assay on Rattus norvegicus [1] is on record as 19 U/mg; in the assay on Rattus norvegicus [2], 1.44 U/mg.

In the assay on Rattus norvegicus [2], `N=C(N)NCCC[C@@H](NC(=O)[C@@H]1CCCN1C(=O)[C@@H]1CSSCCC(=O)N[C@@H](Cc2ccc(O)cc2)C(=O)N[C@@H](Cc2ccccc2)C(=O)N[C@@H](CCC(N)=O)C(=O)N[C@@H](CC(N)=O)C(=O)N1)C(=O)NCC(N)=O` [DESMOPRESSIN] displayed an Activity of 346 U/mg.

As to `NCCCC[C@H](NC(=O)[C@@H]1CCCN1C(=O)[C@@H]1CSSC[C@H](N)C(=O)N[C@@H](Cc2ccc(O)cc2)C(=O)N[C@@H](Cc2ccccc2)C(=O)N[C@@H](CCC(N)=O)C(=O)N[C@@H](CC(N)=O)C(=O)N1)C(=O)NCC(N)=O` [LYPRESSIN], the Activity in the assay with Rattus norvegicus [1] is 212 U/mg; with Rattus norvegicus [2], 285 U/mg. `CC[C@H](C)[C@@H]1NC(=O)[C@H](Cc2ccc(O)cc2)NC(=O)[C@@H](N)CSSC[C@@H](C(=O)N2CCC[C@H]2C(=O)N[C@@H](CC(C)C)C(=O)NCC(N)=O)NC(=O)[C@H](CC(N)=O)NC(=O)[C@H](CCC(N)=O)NC1=O` [OXYTOCIN] displayed an Activity in the assay on Rattus norvegicus [1] of 4 U/mg.

As for `N=C(N)NCCC[C@H](NC(=O)[C@@H]1CCCN1C(=O)[C@@H]1CSSC[C@H](N)C(=O)N[C@@H](Cc2ccc(O)cc2)C(=O)N[C@@H](Cc2ccccc2)C(=O)N[C@@H](CCC(N)=O)C(=O)N[C@@H](CC(N)=O)C(=O)N1)C(=O)NCC(N)=O` [VASOPRESSIN], the Activity in the assay on Rattus norvegicus [1] is on record as 323 U/mg.
